Bioassay records: PubChem, several laboratories
Sampled rows, rich in hits. Any-hit rate of the full collection: about 3.1%.
PP1 counter: counter-screen for PP5 inhibitors: inhibitors of human PP1-alpha; P62136; purified PP1alpha, OMFP fluorescence; inhibition, % at 6.7 µM; 0.9% of 320,000 active;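 active means inhibition above the mean inhibition of all tested compounds plus 3 SD, computed separately for each screening campaign, cut at about 15% in these data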
Target sequence (P62136 whole entry, looked up): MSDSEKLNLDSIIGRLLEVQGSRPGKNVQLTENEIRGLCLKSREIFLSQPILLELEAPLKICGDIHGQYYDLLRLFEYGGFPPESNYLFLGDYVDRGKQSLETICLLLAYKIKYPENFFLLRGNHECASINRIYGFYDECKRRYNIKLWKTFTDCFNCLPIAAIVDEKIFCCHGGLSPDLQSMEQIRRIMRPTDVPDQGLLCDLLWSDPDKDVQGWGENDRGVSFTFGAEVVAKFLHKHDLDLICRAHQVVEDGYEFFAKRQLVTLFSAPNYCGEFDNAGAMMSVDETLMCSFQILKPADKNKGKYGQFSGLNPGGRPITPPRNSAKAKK
HCV core dimer: blocks dimerization of HCV core protein | TR-FRET GST/Flag-core106 dimerization, 1536-well | inhibition, % at 5 µM | 0.33% of 300,000 active;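 active means inhibition above the mean of all tested compounds plus 3 SD, set per screening campaign, cut at about 45% in these data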
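Assay system – GST-tagged and Flag-tagged HCV core protein residues 1-106 · Quantity – core106 proteins, GST 13.5 nM and Flag 17 nM · Benchmarks – unlabelled core106 and no-GST-core106 wells · Read-out basis – percent inhibition of core106 dimerization signal · Detection – time-resolved FRET, ex 340 nm, em 617 and 671 nm · Schedule – 4 h at 22.5 °C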
Fh CTSL1 inh: blocks F. hepatica cathepsin L1 in PFM18AAP counter-screen; AID 1906; recombinant F. hepatica cathepsin L1, Z-Leu-Arg-MCA fluorescence; inhibition, % at 5.96 µM; 0.49% of 300,000 active;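 active means inhibition above the mean of all tested compounds plus 3 SD, set per screening campaign, cut at about 17% in these data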
PP5 primary: PP5 (human) phosphatase inhibition; inhibition, % at 6.7 µM; AID 1987; 0.18% of 320,000 active; purified PP5c, OMFP substrate fluorescence; P53041;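 active means inhibition above the campaign's mean inhibition across all tested compounds plus 3 SD, cut at about 9.5% in these data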
Myeloid diff 2: compounds promoting myeloid differentiation. ER-HoxA9 myeloid progenitors, lysozyme-GFP differentiation, flow cytometry. AID 624256. 1% of 360,000 active. calls only at 10 µM;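 active means normalized GFP-positive differentiation at or above the plate's own cutoff, the solvent-only control mean plus 3 SD; inconclusive means no clear call, values can overlap the other calls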;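 further: cells exposed to compound for four days before flow analysis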
NadD inh: blocks S. aureus nicotinate mononucleotide adenylyltransferase; purified NadD enzyme, colorimetric absorbance read-out; inhibition, % at 20 µM; 0.78% of 360,000 active; in the data active means inhibition above about 26%
A number is an active result; n = inactive; u = inconclusive; x = no result shown; + = active, no number.

SMILES | PP1 counter | HCV core dimer | Fh CTSL1 inh | PP5 primary | Myeloid diff 2 | NadD inh
COc1ccc(/C=N/Nc2nc(-c3cccc(S(=O)(=O)N4CCCC4)c3)cs2)cc1OC | n | n | n | n | n | n
Cc1ccc(C)c(NC(=S)N2CCC(C(=O)c3ccc(F)cc3)CC2)c1 | x | x | x | x | n | n
Cc1ccc(S(=O)(=O)N2CCCN(C)c3nc4ccccc4nc32)cc1 | n | x | x | n | + | n
COc1ccc(C)cc1NC(=O)CN(Cc1nnc(-c2ccc(Cl)cc2)o1)C1CCCC1 | 16.2 | n | n | n | n | n
O=C(Nc1ccc(S(=O)(=O)Nc2nccs2)cc1)c1cc(-c2ccccn2)nc2ccccc12 | n | n | n | n | n | n
COc1ccc(OCc2nc(N)nc(Nc3ccccc3)n2)cc1 | n | n | n | n | n | n
Oc1ccc(C=Nc2ccc3ncccc3c2)c(O)c1 | n | 63 | n | n | x | x
Cc1c(NC(=O)C2CC(c3cccc(Br)c3)=NO2)c(=O)n(-c2ccccc2)n1C (centres undefined) | n | n | 17.0 | n | n | n
C=CCn1c(O)c(N=NC(=O)CNC(=O)/C=C/c2ccc(OC)cc2)c2ccccc21 | n | n | n | n | n | n
Cc1ccc(NC2=Nc3ccccc3N3C2=Nc2c(c(C)nn2-c2ccccc2)C3c2ccc(O)c(O)c2)cc1 (centres undefined) | x | x | x | x | n | 61
O=C(Nc1ncccc1O)c1cccc(S(=O)(=O)NCc2ccccc2)c1 | n | n | n | n | n | n
CC(C)C[C@H]1CNC(=S)N1C[C@H]1CCCN1C[C@H](Cc1ccc(O)cc1)N1C[C@H](Cc2ccc(O)cc2)N(CCc2ccccc2)C1=S | x | x | x | x | n | n
O=C(NCc1ccccc1C(F)(F)F)c1cccc2c1C(=O)c1ccc(N3CCC(N4CCCCC4)CC3)cc1S2(=O)=O | x | x | x | x | + | n
O=C(O)/C(=C/c1ccc(Cl)c([N+](=O)[O-])c1)c1ccc(S(=O)(=O)N2CCCCC2)s1 | x | x | x | x | n | n
CC(=O)C1=C(C)NC(SCC(=O)c2ccc(-c3ccccc3)cc2)=C(C#N)C1c1cccnc1 (centres undefined) | 27 | n | n | n | x | x
O=C(CN1CCN(S(=O)(=O)c2cccc(Cl)c2)CC1)NCC1(N2CCOCC2)CCCCC1 | n | x | x | n | n | n
Cc1cc(C)c2c(c1)/C(=N\N=c1\sc3ccccc3n1C)C(=O)N2 | n | n | n | n | + | n
CCCCNC(=O)C1(C)CCN1C(=O)c1sccc1C (centres undefined) | x | x | x | x | n | n
COc1ccc(/C=C/C(=O)NCc2cccnc2)cc1 | n | n | n | n | n | n
O=C1C2CC=C(Cl)CC2C(=O)N1CN(Cc1ccco1)CN1C(=O)C2CC=C(Cl)CC2C1=O (centres undefined) | n | 80 | n | n | n | n
Cc1ccc(S(=O)(=O)NC2=NCN(CC(=O)O)CN2)cc1 | n | n | n | n | n | n
CC1CCN(C(=O)CSC2=NS(=O)(=O)c3cc(F)ccc3N2)CC1 | n | n | n | n | n | n
CCc1cc(=O)oc2c(CN3CCCC3)c(O)c(Cl)cc12 | n | n | n | n | n | n
COc1ccc(-c2cc(-c3ccc(OC)cc3)c(C#N)c(SC)n2)cc1 | n | 75 | n | n | n | n
O=C(CC1C(=O)NCCN1Cc1ccccc1)NCCC1=CCCCC1 (centres undefined) | n | n | n | n | n | n
SMILES | PP1 counter | HCV core dimer | Fh CTSL1 inh | PP5 primary | Myeloid diff 2 | NadD inh
S=c1[nH]nc(-c2ccccn2)n1/N=C/c1ccc(Br)s1 | 17.0 | n | n | n | n | n
CCc1ccc(S(=O)(=O)/N=C2\C=C(Nc3ccc(O)cc3)C(=O)c3ccccc32)cc1 | n | n | 63.4 | n | u | n
CCOC(=O)c1sc(NC(=O)CCCn2nc([N+](=O)[O-])c(Cl)c2C)c(C(=O)OCC)c1C | n | n | n | n | u | n
N#CC1(NC(=O)COc2ccc3ccc(=O)oc3c2)CCCCC1 | n | n | n | n | n | n
Oc1c(Br)cc(Br)cc1/C=N/NC(=S)N[C@H]1CC2C=CC1C2 (some centres undefined) | 16.6 | n | n | n | n | n
O=C(NC1CCCC1)C(c1ccco1)N1CCC(O)(c2ccc(Cl)cc2)CC1 (centres undefined) | x | x | x | x | n | x
O=C(O)/C=C/C(=O)c1c(-c2ccccc2)[nH]c2ccccc12 | n | n | 58.3 | n | n | n
Cc1cc(=O)oc2c(C)c(OCC(=O)NCc3ccccn3)ccc12 | n | n | n | n | n | n
COc1ccc(-c2noc(CCC(=O)N3CCN(c4cccc(OC)c4)CC3)n2)cc1 | x | x | x | x | n | n
N=c1c(C(=O)NCc2ccc(F)cc2)cc2c(=O)n3ccccc3nc2n1Cc1ccco1 | n | n | n | n | n | 31
C=CCN1CN(S(=O)(=O)c2cccc(Cl)c2)c2nc3ccccc3nc21 | n | n | 17 | n | n | n
COc1cc(NS(=O)(=O)c2ccc(NC(C)=O)cc2)nc(OC)n1 | n | n | n | n | n | n
Cc1c2ccccc2nc2c(F)c(NC(C)C)c(F)c(F)c12 | n | n | n | n | + | n
COc1cc(C(=O)Nc2c(C)cc(C)cc2C)c([N+](=O)[O-])cc1OC | n | n | 22 | n | n | n
COc1ccc(Cl)cc1C(=O)NNC(=O)COC(=O)CCN=C1NS(=O)(=O)c2ccccc21 | n | n | n | n | n | n
Cc1nc2nc(CCNS(=O)(=O)c3ccc(Cl)cc3)cn2nc1C | n | n | 30 | n | u | n
Cc1cnc(C(=O)OCC(=O)c2ccc(Cl)cc2)cn1 | n | n | n | n | n | n
CC(OC(=O)c1ccc2c(c1)C(=O)N(Cc1ccncc1)C2=O)C(=O)Nc1cccc(Cl)c1Cl (centres undefined) | n | n | n | n | n | n
COc1ccc(-n2nc(C(=O)NCC(=O)N3CCN(c4ccccn4)CC3)c3ccccc3c2=O)c(OC)c1 | n | n | n | n | n | n
CC(=O)N1CCN(S(=O)(=O)c2cccc(C(=O)Nc3ccccc3N3CCCCC3)c2)CC1 | x | x | x | x | n | n
CCc1ccccc1NC(=S)N1CCN(c2ccccc2F)CC1 | n | n | 19 | n | n | n
Cc1[nH]c(=O)c(C#N)c2c1COC(C)(C)C2 | n | n | n | n | n | n
CC(C)(C)OC(=O)N(CCc1ccccc1)Cc1ccccc1OCc1cccc(NC(=O)C2CCCC2)c1 | x | x | x | x | n | n
CCOc1ccc(C(C)=O)cc1CSc1nnc(-c2ccoc2C)n1N | n | 46 | n | n | n | n
O=C(CCN1C(=O)/C(=C/C=C/c2ccccc2)SC1=S)Nc1nc2ccccc2s1 | n | n | n | n | n | 42
COc1ccc(-c2cc(C(F)F)n3ncc(C(=O)N4CCN(C(=O)c5ccco5)CC4)c3n2)cc1 | n | n | n | n | + | n
O=C(CCC(=O)c1cccs1)Nc1ccc(F)c(F)c1F | n | 52 | n | n | n | n
COc1ccc(CCNc2nc(-c3sc(N)nc3C)cs2)cc1OC | n | n | n | n | n | 30.1
CN1CCN(C2Cc3cc(Cl)ccc3Sc3cc(F)ccc32)CC1 (centres undefined) | n | n | n | n | n | n
CCOC(=O)C1=C(C)N=c2s/c(=C\c3ccc(OC(C)=O)cc3)c(=O)n2C1/C=C/c1ccccc1 (centres undefined) | n | n | n | n | + | n
